Laboratory results: ChEMBL document CHEMBL1122207, “Antitumor agents. 2. Bisguanylhydrazones of anthracene-9,10-dicarboxaldehydes” (1982)

How the values were obtained:
Type in all cases: functional
Mus musculus [1] = organism: Mus musculus; assay: Cures is the number of survivors of the total treated mice (6) with advanced L-1210 leukemia, at 30 days.
Outline: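 Advanced L-1210 leukemia, with ip treatment on days 5, 9 and 13 relative to tumor inoculation.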

Mus musculus [2] = assay: Percent increase in median life span of BDF1 mice with P-388 leukemia at dose 12.5 mg/kg administered intraperitoneally; Range is 100-120% 1, 5, 9 days of ip treatment relative to tumor inoculation; conditions: BDF1, P388, ip, 216 h, route intraperitoneal
Outline: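 BDF1 or CDF1 mice given 10^6 ascitic leukemia cells ip, then dosed ip on days 1, 5 and 9. Read-out is percent increase in life span versus untreated controls. Cures were scored as survivors/total at 30 days; when cures reached 50% or more, the run was extended until a specific ILS could be calculated. T/C ≥125% counted as significant.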

Mus musculus [3] = organism: Mus musculus; assay: Cures is the number of survivors of the total treated animals(12 mice) with P-388 leukemia, at 30 days.
Outline: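 BDF1 or CDF1 mice given 10^6 ascitic P-388 leukemia cells ip, then treated ip on days 1, 5 and 9. Cures are survivors over total treated at 30 days.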

Mus musculus [4] = assay: Percent increase in median life span of BDF1 mice with B-16 melanoma at dose 6.2 mg/kg administered intraperitoneally; 1-9 days of ip treatment relative to tumor inoculation; conditions: BDF1, B16, ip, route intraperitoneal
Outline: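 BDF1 mice were implanted ip with a homogenate from 0.05 g of B-16 melanoma. Ip dosing ran on days 1-9, starting 24 h after implant, in dose-response studies following NCI protocols. The read-out was percent increase in life span (ILS). T/C ≥125% was taken as significant.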

Mus musculus [5] = assay: Percent increase in median life span of BDF1 mice with advanced L-1210 leukemia at dose 12.5 mg/kg administered intraperitoneally; treatment day +2 iv; conditions: L1210
Mus musculus [6] = organism: Mus musculus; assay: Cures is the number of survivors of the total treated mice (10) with B-16 melanoma, at 60 days.
Outline: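 BDF1 mice were implanted ip with a homogenate from 0.05 g of B-16 melanoma and dosed ip on days 1-9. Cures are survivors over total at 60 days.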

SMILES: CC1(C)CNC(N/N=C/c2c3ccccc3c(/C=N/NC3=NCC(C)(C)N3)c3ccccc23)=N1.Cl.Cl
- Cures (Mus musculus [1]): 0
- ILS at 12.5 mg/kg (Mus musculus [2]): 100%
- Cures (Mus musculus [3]): 0
- ILS at 6.2 mg/kg (Mus musculus [4]): > 248%
- ILS at 12.5 mg/kg (Mus musculus [5]): 28%
- Cures (Mus musculus [6]): 5
